Legend:
[1] = system: Rattus norvegicus; assay: Antialzheimer activity in Sprague-Dawley rat assessed as amyloid beta 42 level in brain at 10 mg/kg, po at 4 hrs by ELISA relative to control; type: functional
In short: (§1)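 Male Sprague-Dawley rats (180-220 g), fasted overnight, were given 10 mg/kg by gastric intubation as a 5 mg/mL suspension in 0.5% methocellulose. At 2, 4, 7 and 25 h, 50 μL CSF was taken from the cisterna magna under isoflurane, then brain was collected. Aβ37/38/40/42 were measured by MesoScale Discovery sandwich immunoassays. Results are mean % change versus T = 0 h, n = 5.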

[2] = Drug uptake in Sprague-Dawley rat brain at 10 mg/kg, po at 7 hrs by LC-MS/MS analysis; type: ADME, organism-based; set-up: dose 10 mg/kg, route oral; details: read-out: Drug uptake
In short: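 Overnight-fasted male Sprague–Dawley rats (180–220 g) were dosed 10 mg/kg by gastric intubation of a 5 mg/mL suspension in 0.5% methocellulose. Rats were anesthetized with isoflurane, CSF was taken from the cisterna magna, then they were decapitated. Brain compound levels were measured as in the mouse assay. n = 5.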

[3] = Plasma concentration in CD1 mouse at 30 mg/kg, po at 4 hrs by LC-MS/MS analysis; type: ADME, organism-based; set-up: dose 30 mg/kg, route oral
In short: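 Single oral dose to overnight-fasted male CD1 mice in 20% Captisol suspension. Plasma was taken at 4 h by decapitation into EDTA tubes and spun at 1900g for 10 min at 4 °C. Compound was measured by a qualified LC-MS/MS method. Values are geometric means of at least four runs.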

[4] = system: Mus musculus; assay: Antialzheimer activity in CD1 mouse assessed as amyloid beta 38 level in brain at 30 mg/kg, po at 24 hrs by ELISA relative to control; type: functional
In short: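 Male CD1 SPF mice, fasted overnight, got a single oral dose of 10 or 30 mg/kg. At each time point the right brain hemisphere was homogenized in 0.4% DEA/50 mM NaCl with protease inhibitors and spun at 221300g for 50 min. The supernatant was neutralized with Tris-HCl pH 6.8. Aβ38 or Aβ42 was read by sandwich ELISA with a fluorogenic peroxidase substrate (ex 320/em 420 nm). Results are mean % change versus T = 0 h, n = 4.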

[5] = system: Rattus norvegicus; assay: Antialzheimer activity in Sprague-Dawley rat assessed as amyloid beta 42 level in brain at 10 mg/kg, po at 2 hrs by ELISA relative to control; type: functional; in short: as §1
[6] = system: Rattus norvegicus; assay: Antialzheimer activity in Sprague-Dawley rat assessed as amyloid beta 37 level in brain at 10 mg/kg, po at 25 hrs by ELISA relative to control; type: functional; in short: as §1
[7] = Fraction unbound in rat plasma; type: ADME, cell-free
[8] = system: Rattus norvegicus; assay: Antialzheimer activity in Sprague-Dawley rat assessed as amyloid beta 37 level in CSF at 10 mg/kg, po at 4 hrs by ELISA relative to control; type: functional; in short: as §1
[9] = system: Rattus norvegicus; assay: Antialzheimer activity in Sprague-Dawley rat assessed as amyloid beta 40 level in CSF at 10 mg/kg, po at 4 hrs by ELISA relative to control; type: functional; in short: as §1
[10] = Plasma concentration in CD1 mouse at 30 mg/kg, po at 8 hrs by LC-MS/MS analysis; type: ADME, organism-based; set-up: dose 30 mg/kg, route oral
In short: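 Mice received a single 10 or 30 mg/kg oral dose. Plasma was sampled at several time points up to 48 h, with EDTA plasma obtained by centrifugation at 1900g, 10 min, 4 °C. Compound was quantified by LC-MS/MS, n = 4.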

`COc1nc(Nc2cccc3c2nc(-c2ccc(F)cc2)n3C)ccc1-n1cnc(C)c1` showed an Activity [1] of 64%, a concentration at 7 h [2] of 2 µM and a concentration at 4 h [3] of 19.5 µM. The Activity [4] was 101%, the Activity [5] was 75% and the Activity [6] was 128%. The fraction unbound [7] was 0.0004, the Activity [8] was 955% and the Activity [9] was 60%. The concentration at 8 h [10] was 10.5 µM.
